Only some compounds are listed: those with a hit (about 2.2% of all), similar ones and a draw of the others.
HTRA1 inh = blocks human HTRA1 serine peptidase; Q92743; recombinant HTRA1, FP-rhodamine activity-based probe, fluorescence polarization; inhibition, % at 5.96 µM; 0.5% of 340,000 active; in the data active = inhibition above about 36%;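 note: 0% = enzyme with DMSO and 100% = wells lacking enzyme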
LEDGF integ inh = blocks HIV-1 LEDGF/p75-dependent DNA integration. TR-FRET IN-LEDGF/p75 DNA integration, Eu/Cy5. inhibition, % at 3.7 µM. 0.64% of 370,000 active. AID 743269;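 active = inhibition above the screen-wide mean plus 3 SD, cut at about 13% in these data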;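 note: signal is the Cy5 over europium emission ratio at 671 and 618 nm; 0% = plate median of compound wells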
mABHD4 FP = inhibits mouse alpha/beta hydrolase domain 4 | purified mABHD4, FP-Rh probe fluorescence polarization | inhibition, % at 8.92 µM | 0.54% of 370,000 active | AID 720543;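 active = inhibition exceeding the mean over every tested compound plus 3 SD, cut at about 30% in these data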;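 note: 0% = plate median of compound wells and 100% = S159A mutant with DMSO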
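Doses – 8.92 µM, single dose · Material – wild-type mouse ABHD4 protein · Replication – single well per compound (singlicate) · Measure – percent inhibition of probe binding, normalized to plate controls · Schedule – 45 min compound pre-incubation plus 60 min probe step, 25 °C · Detection – fluorescence polarization with parallel and perpendicular emission, 525/598 nm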
TDP2 absorb = blocks human TDP2 phosphodiesterase activity; recombinant TDP2, T5PNP hydrolysis, p-nitrophenol absorbance 415 nm; inhibition, % at 12.8 µM; 0.34% of 370,000 active; AID 720702;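 active = inhibition above the mean of all tested compounds plus 3 SD, set per campaign, cut at about 25% in these data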;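 note: 0% = DMSO with enzyme and 100% = buffer with substrate but no TDP2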
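Assay system: Recombinant human TDP2 | Quantity: 120 nM TDP2 per well | Incubation: 2 h at 37 °C | Signal: Epi absorbance | Evaluation: Percent inhibition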
SIAE inh = inhibitors of human sialic acid acetylesterase SIAE | Q9HAT2 | SIAE FP-Rh probe binding, fluorescence polarization | inhibition, % at 9.66 µM | 0.69% of 370,000 active | AID 1053197;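 active = inhibition above a cutoff: mean of compounds within the control limits plus 3 SD of those, cut at about 17% in these data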;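 note: 0% = plate median of compound wells and 100% = probe without SIAE protein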
TCR-CD3 inh = inhibitors of human TCR-CD3 interaction; TAMRA-labeled TCR probe fluorescence, biochemical; inhibition, % at 9.4 µM; 0.37% of 360,000 active; in the data active = inhibition above about 19%;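 note: recombinant mutant TCR 2C K166C tagged with TAMRA read by polarization; 0% = receptor in buffer alone and 100% = receptor with positive control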
TDP2 inh conf = confirmation of human TDP2 inhibitors | shares compounds with TDP2 absorb | recombinant human TDP2, absorbance read-out | inhibition, % at 12.8 µM | 22% of 1,100 active | AID 743263; in the data active = inhibition above about 25%;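 note: 0% = vehicle with enzyme and 100% = no enzyme buffer only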
Active calls of the source: *; nt = not tested or not shown.

SMILES	HTRA1 inh	LEDGF integ inh	mABHD4 FP	TDP2 absorb	SIAE inh	TCR-CD3 inh	TDP2 inh conf
CS(=O)(=O)c1cccc(C(=O)Nc2cccc(-c3nc4ccccc4[nH]3)c2)c1	-36	2	-27	25*	-55	11	7
O=C(COc1ccccc1F)Nc1ccc2[nH]c(=O)[nH]c2c1	6	1	2	28*	-4	6	6
CCOC(=O)C1=C(Cc2ccc(C)cc2)C(=O)c2ccccc2C1=O	nt	10	-35	31*	-4	-15	27*
COc1cccc(C(=O)NC2CC(C)(C)Cc3c2cnn3-c2cccc(F)c2)c1OC (configuration not stated)	-10	0	-4	7	3	-1	nt
CC(C)(C)OC(=O)NCc1ccccc1/C=C/S(=O)(=O)NCc1ccccc1	nt	-3	-1	2	-6	nt	nt
CC1=C(C(=O)OC(C)C)C2(O)C(=O)c3ccccc3C2(O)N1 (configuration not stated)	2	3	2	44*	-2	6	13
CCOC(=O)C1=C(C)OC2(O)c3ccccc3C(=O)C12O (configuration not stated)	nt	12	-17	70*	-10	-1	81*
Cc1ccc(Cl)cc1NS(=O)(=O)c1cn(C)nc1C	-1	-2	-3	25*	10	2	11
CC1(C(=O)OCC(=O)Nc2cccc(S(=O)(=O)NC3=NCCCCC3)c2)CC1(Cl)Cl (configuration not stated)	1	-5	0	27*	-3	0	3
O=C(O)C(Cc1c[nH]c2ccccc12)NS(=O)(=O)c1ccc(F)cc1 (configuration not stated)	-2	-4	0	28*	8	2	-1
Cc1ccc2cc(N)ccc2n1	7	-6	-1	-4	5	6	nt
CO[C@@H]1[C@H](O)CC[C@]2(O)CN(c3ccc(F)cc3)[C@](C)([C@H](O)CC=C(C)C)[C@@H]12	nt	2	6	-4	4	2	nt
COc1ccc(N2CCN(c3nc4cc(C)ccc4cc3C=O)CC2)cc1	-1	1	9	3	12	15	nt
CC(=O)C1=C(O)C(=O)N(c2ccc(S(N)(=O)=O)cc2)C1c1cccc([N+](=O)[O-])c1 (configuration not stated)	-1	-4	1	-8	-2	1	nt
COCCN(C(=O)COC(=O)Cc1ccc(Cl)cc1)c1c(N)n(Cc2ccccc2)c(=O)[nH]c1=O	3	0	2	3	-1	-11	nt
COc1ccc(NC2CCCN(C(=O)CN3CCOC3=O)C2)cc1 (configuration not stated)	3	1	6	0	4	3	nt
NC(=S)N/N=C/c1ccc2ccccc2c1	1	-1	-1	2	2	14	nt
Cc1[nH][nH]c(=O)c1C(c1ccc([N+](=O)[O-])cc1)c1c(C)[nH][nH]c1=O	0	3	3	31*	3	4	12
CN(C)c1cccc(C(=O)Nc2nnc(Cc3ccccc3)s2)c1	-4	4	10	4	10	-1	nt
CCCC(=O)NC1=C(Cl)C(=O)c2ccccc2C1=O	2	4	10	26*	-1	-4	53*
O=S(=O)(c1ccccc1S(=O)(=O)N1CCCCC1)N1CCCCC1	-4	nt	nt	nt	nt	nt	nt
O=S(=O)(Nc1cccc2ccccc12)c1cccs1	-1	1	4	-3	5	2	nt
CCc1cccc(NC(=O)c2sc3nc4n(c(=O)c3c2C)CCC4)c1	-10	-2	-9	55*	7	-3	9
Cc1nn(C(C)C(=O)NCc2ccco2)c(=O)c2nn(-c3ccccc3)c(C)c12 (configuration not stated)	3	-4	-4	28*	-4	-2	5
Oc1ccc(C2=NNC(c3ccc(O)cc3)=NN2)cc1	4	1	-2	28*	2	3	-1
OCCNc1ncnc2c1sc1nc(N3CCOCC3)c3c(c12)CCC3	1	0	1	27*	-9	7	-4
COc1cc(/C=C(\C#N)C(N)=O)ccc1OCc1c(C)no[n+]1[O-]	-3	3	-2	-10	1	3	nt

Screening results as filed in PubChem.
